Screens (PubChem BioAssay)
CRFR2-BP antag = CRF-BP/CRF-R2 complex antagonism; HEK293 CRF-R2/CRF-BP, CRF-induced calcium fluorescence; inhibition, % at 11.8 µM; 0.59% of 350,000 active;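 active = inhibition of the ligand-induced calcium signal above about 50% at the single tested concentration, limit read from the data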
CRFBP-R2 agonist = agonists of human CRF-binding protein/CRF-R2 receptor complex. activation, % at 13.2 µM. 0.46% of 350,000 active. HEK293 CRF-R2/CRF-BP, calcium dye fluorescence (FLIPR); percent of saturating CRF peptide response. AID 588473;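 active = activation of at least 50%, plus an integration ratio under a set limit after plate pattern correction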;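 note: plate controls were neutral control wells without compound for no effect and CRF at EC100 for full effect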
beta cell repl = induces beta-cell replication in MIN6 cells | MIN6 cells proliferation, ATPlite luminescence, 48 h; cells starved in 0.2% serum; 100% = growth in 10% serum | AID 2380 | 0.29% of 330,000 active | proliferation, % at 10 µM;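 active = compounds whose signal lies at least 3.5 SD above the mean of all wells on their plate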;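 note: 0% = DMSO-treated cells in low-serum medium and 100% = 10% serum control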
H9c2 protect = myocardial damage modulation in H9c2 cells; H9c2 cardiomyocytes, H2O2 injury protection, ATPLite, 2 h; protection from H2O2 cell death, % at 20 µM; 0.63% of 360,000 active;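 active = compounds giving at least 50% protection of heart cells from peroxide-induced death in the single-dose screen, raw or plate-pattern-corrected value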;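 note: 0% = DMSO wells with peroxide and 100% = DMSO wells without peroxide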
iPSC survival up = increases survival of single human iPS cells; survival enhancement, % at 20 µM; 0.044% of 360,000 active; hiPSC single-cell survival, ATPlite luminescence; 100% = ROCK inhibitor wells, 0% = DMSO; in the data active = survival enhancement above about 18%;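 note: cells exposed to compounds for 16 hours before the ATP read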
UCH37 DUB inh = blocks the human deubiquitinase UCH37; Q9Y5K5; AID 588478; 0.33% of 330,000 active; purified proteasome/UCH37, Ub-AMC cleavage fluorescence; inhibition, % (no concentration beside the values);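 active = mean inhibition over replicate wells above about 20%, limit read from the data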;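 note: 0% = compound-free wells with enzyme and 100% = wells lacking proteasome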
Target sequence (Q9Y5K5 whole entry, looked up): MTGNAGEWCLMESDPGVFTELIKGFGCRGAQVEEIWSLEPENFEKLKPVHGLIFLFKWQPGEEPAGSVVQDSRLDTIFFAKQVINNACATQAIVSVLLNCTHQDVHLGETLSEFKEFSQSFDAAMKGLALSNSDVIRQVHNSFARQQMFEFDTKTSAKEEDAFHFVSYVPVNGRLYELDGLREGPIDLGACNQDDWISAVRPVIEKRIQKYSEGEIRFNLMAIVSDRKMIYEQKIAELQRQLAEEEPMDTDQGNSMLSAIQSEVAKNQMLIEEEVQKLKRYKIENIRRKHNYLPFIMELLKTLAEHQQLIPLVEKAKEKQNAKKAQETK
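Material: human UCH37 enzyme supplied as purified proteasome complex / Amount: 0.15 nM proteasome as dispensed / Buffer or medium: pH 7.4 Tris-HCl (50 mM) with ovalbumin, ATP-MgCl2, DTT / Times: preincubation 30 min, reaction 25 min, room temperature / Technique: AMC fluorescence from Ub-AMC cleavage, excitation 355 nm, emission 460 nm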
Numbers without * were called inactive; . = not tested or not shown. This is a sample that favours compounds with a hit; in the whole collection about 2.1% have one here.

SMILES	CRFR2-BP antag	CRFBP-R2 agonist	beta cell repl	H9c2 protect	iPSC survival up	UCH37 DUB inh
O=C(Nc1cc(S(=O)(=O)N2CCOCC2)ccc1O)c1ccc(NS(=O)(=O)c2ccc(Cl)s2)cc1	-2	-2	-2	7	1	4
Cc1c(Cl)cnc(NC(=O)COC(=O)c2ccc([N+](=O)[O-])s2)c1Cl	-11	0	-4	68*	-4	13
ON=Cc1ccccc1OCc1ccccc1F	.	.	.	.	.	3
CCCNC(=O)c1ccc2c(=O)c(O)c(-c3ccsc3)[nH]c2c1	-10	35	-4	51*	-3	-15
CC(=NNc1nc2ccccc2s1)c1cccs1	.	.	.	.	.	3
O=C(c1ccccc1)N1CCC(=O)N(C(CO)Cc2ccccc2)CC1 (stereo unspecified)	3	0	-4	-4	-2	-2
C=CC[C@@H](CC(=O)N[C@H](CO)Cc1ccccc1)C(=O)N[C@@H](COC(=O)[C@@H](CC=C)CC(=O)OC(C)(C)C)Cc1ccccc1	-18	0	-4	63*	-1	2
CN(C)S(=O)(=O)c1ccc(-c2csc(NN=Cc3ccco3)n2)cc1	.	.	.	.	.	2
COc1ccc(C=NN2C(=O)CSC2=S)cc1Br	.	.	.	.	.	3
Cc1ccc(C(C)C)c(OCc2ccc(C(=O)N/N=C/c3ccc(O)c(O)c3)cc2)c1	19	1	0	97*	-1	.
O=C(O)c1ccc(NN=Cc2ccc3c(c2)OCO3)cc1	.	.	.	.	.	13
Cc1ccc(C=NNC(=O)c2cccc(NC(=O)c3ccccc3C)c2)o1	.	.	.	.	.	5
O=C(COc1ccccc1Cl)Nc1nc(-c2ccncc2)cs1	-25	0	0	0	-2	6
O=C(c1ccco1)N(Cc1cccc([N+](=O)[O-])c1)c1ccc(Br)cc1	82*	-1	-4	-6	0	4
NC(=O)N/N=C/c1cn(-c2ccccc2)nc1-c1cccs1	-13	0	-5	-9	0	.
O=C(CCc1nc2ccccc2c(=O)[nH]1)N1CCN(S(=O)(=O)c2cccc([N+](=O)[O-])c2)CC1	10	0	-1	70*	0	0
COc1ccc(CCNc2nc(N3CCCCC3)nc(N3CCCCC3)n2)cc1OC	74*	0	-4	-3	10	4
COc1ccc(N(C(=O)c2ccco2)C(C(=O)NC2CCCC2)c2ccc(N3CCOCC3)cc2)c(OC)c1 (stereo unspecified)	53*	0	-2	3	-1	0
Oc1ccc(N=Nc2cccc(C(F)(F)F)c2)cc1C=Nc1ccc(N2CCOCC2)cc1	28	-2	0	76*	-2	.
CSc1ncccc1C(=O)N(C)CC(=O)Nc1cccc(F)c1	100*	0	2	-2	0	1
O=C(N/N=C/c1cc(Br)ccc1O)c1ccccc1Cl	-12	0	-3	56*	-1	.
COCCCNC(=O)/C(C#N)=C1\N=C(NC(=O)c2cccs2)c2ccccc21	-5	0	-3	58*	0	-2
O=c1c2cc(Cl)ccc2[nH]c(=S)n1Cc1ccco1	-66	6	-5	-1	0	5
Cc1nn(C)c(Oc2ccc(Cl)cc2)c1C(=O)O	61*	-1	-1	-2	2	1
O=C1c2ccccc2C(=O)N1CCc1c(-c2ccccc2)[nH]c2ccccc12	-5	1	.	25	0	.
SMILES	CRFR2-BP antag	CRFBP-R2 agonist	beta cell repl	H9c2 protect	iPSC survival up	UCH37 DUB inh
C/C(C=NN1CCN(c2ccc(C)cc2)CC1)=C\c1ccccc1	.	.	.	.	.	2
COc1ccc(CC(NC(C)=O)C(=O)NC2CCN(c3ncccc3[N+](=O)[O-])CC2)cc1 (stereo unspecified)	27	-2	1	-5	4	4
O=C(Nc1cc(=O)c2ccccc2o1)N1CCCCC1	-2	0	2	104*	1	-1
COc1ccc(OC)c2c1C(=O)c1ccccc1C2=O	35	15	-2	.	.	5
c1ccc(-c2nc(-n3ccnc3)nc(-n3ccnc3)n2)cc1	-7	1	-1	74*	0	4
COc1ccc(CNC(=O)c2oc3ccc(S(=O)(=O)N4CCOCC4)cc3c2C)cc1	-16	3	0	12	0	-1
